# MC4R ag barr = agonists of human melanocortin 4 receptor (MC4R) beta-arrestin; hit rate 0.98% among 360,000; activation, % at 8.9 µM; U2OS MC4R beta-arrestin complementation, luminescence; percent of melanotan II response, DMSO zero; AID 540308; P32245;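 active = activation above a per-plate cutoff, the mean activation of sample wells on that plate plus 3 SD, cut at about 8% in these data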
# Target sequence (P32245 whole entry, looked up): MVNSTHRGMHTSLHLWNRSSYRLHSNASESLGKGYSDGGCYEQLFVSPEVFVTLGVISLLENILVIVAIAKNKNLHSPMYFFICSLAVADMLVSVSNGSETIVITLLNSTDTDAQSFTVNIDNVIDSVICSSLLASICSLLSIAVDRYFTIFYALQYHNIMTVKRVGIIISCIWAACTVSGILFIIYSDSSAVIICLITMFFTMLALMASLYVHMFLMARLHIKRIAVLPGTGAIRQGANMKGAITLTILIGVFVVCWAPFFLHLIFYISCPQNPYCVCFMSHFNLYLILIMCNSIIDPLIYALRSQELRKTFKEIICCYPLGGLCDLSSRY
# MC4R antagonist = human MC4R antagonism in cAMP assay | MC4R-expressing cells, MTII-stimulated cAMP, LANCE TR-FRET | inhibition, % at 6.5 µM | hit rate 0.48% among 360,000;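 active = inhibition above its plate's cutoff, the mean of tested wells on that plate plus 3 SD, cut at about 29% in these data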
#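 Test system: U2OS cells stably expressing human melanocortin 4 receptor (MC4R); also added: Melanotan II challenge; compound: 6.5 µM single dose; timing: 30-min compound preincubation, 1-h Melanotan II challenge, 1-h detection, room temperature; signal: Eu-cAMP/anti-cAMP TR-FRET, emission 671 nm; repeats: one well per compound, no replicates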
# ATG4B inhibitor = ATG4B (human) cysteine protease inhibition; ATG4B cleavage of LC3-PLA2, NBD-HPC fluorescence, 1 h; inhibition, % at 8.33 µM; hit rate 0.51% among 340,000; in the data active = inhibition above about 40%
# SMARCA2 activ = increases SMARCA2 function in MMTV reporter cells; MG213 cells, MMTV-luciferase reporter, dexamethasone, overnight; activation, % at 9.1 µM; hit rate 1% among 370,000; AID 652017; in the data active = activation above about 7.8%
# MPTP inh = blocks calcium-induced mitochondrial swelling. isolated mouse mitochondria, Ca2+ swelling absorbance, 30 min. inhibition, % at 10 µM. hit rate 1.4% among 360,000. AID 602449;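 active = inhibition of 50% or more, scaled per plate between neutral and stimulator controls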
# Rh123 counter = Rhodamine 123 counter-screen of mitochondrial pore hits. shares compounds with MPTP inh. isolated mitochondria, membrane potential, Rhodamine 123 fluorescence. inhibition, % at 10 µM. hit rate 78% among 5,000. AID 624504; in the data active = inhibition above about 22%
# MPTP abs DR = dose response confirmation of mitochondrial permeability transition pore inhibitors; AID 651561; hit rate 58% among 780; isolated mitochondria swelling, absorbance; IC50, µM; shares compounds with MPTP inh; in the data active = IC50 below about 20 µM
# MPTP counter DR = MPTP inhibitor counter-screen activity, dose response | shares compounds with MPTP inh | isolated mitochondria counterscreen, fluorescence read-out | IC50, µM | hit rate 49% among 780 | AID 651564; in the data active = IC50 below about 80 µM
# Hits are given with their value; – = inactive; · = no result given. Shown are actives, neighbours in structure and some others; about 4.1% of the full set was active somewhere.
SMILES,MC4R ag barr,MC4R antagonist,ATG4B inhibitor,SMARCA2 activ,MPTP inh,Rh123 counter,others
O=C(O)c1ccc(Nc2nc(-c3ccccc3)cs2)cc1,–,–,–,–,–,·,
Cc1ccc(C2CC2C(=O)NNC(=S)Nc2cccc(C)c2)cc1 (stereo unspecified),–,–,–,–,–,·,
N#C/C(=N\Nc1cccc(Cl)c1)C(=O)c1ccccc1,–,–,–,–,95.6,80.5,
CCOC(=O)Cn1nc(-c2ccccc2)c(-c2ccccc2)nc1=O,–,–,–,–,–,·,
CCOc1ccc(Nc2ccnc3cc(Cl)ccc23)cc1,–,–,–,–,–,·,
CCN(CC)CCN(C(=O)c1ccc(S(=O)(=O)N(C)C2CCCCC2)cc1)c1nc2c(C)cccc2s1,–,–,–,–,–,·,
Cc1cc(=O)[nH]c(N/N=C/c2ccccc2Cl)n1,–,–,–,–,–,·,
Nc1nc2c(ncn2[C@@H]2O[C@H](C(=O)N[C@H](Cc3ccccc3)C(=O)NCc3ccc4c(c3)OCO4)[C@@H](O)[C@H]2O)c(=O)[nH]1,·,·,·,–,·,·,
Cc1ccc(S(=O)(=O)N2CCCCC2)cc1NC(=O)Nc1ccc(Cl)cc1Cl,–,–,–,–,85,29,
COc1cc(NC(=O)CNC(=O)Cn2c(C)cc3ccccc3c2=O)cc(OC)c1OC,–,–,–,–,–,·,
NC(=S)Nc1cccc(-c2n[nH]c(=S)o2)c1,–,–,–,–,–,·,
CN(C)S(=O)(=O)Oc1ccc(C(=O)Nc2cccc(C(F)(F)F)c2)cc1,–,–,–,–,74,82,
O=C(O)CCC(=O)c1ccc2c(c1)OCCO2,–,–,–,–,–,·,
COc1ccc(NC(=O)COC(=O)CNS(=O)(=O)c2ccc(C)cc2)c(OC)c1,–,–,–,–,–,·,
COC(=O)C1=C(C)N(C)C(=NCC2CC2)NC1c1ccccc1 (stereo unspecified),·,·,·,–,·,·,
Cc1ccccc1CS(=O)(=O)Cc1ccc(C(=O)Nc2ccc(F)cc2)o1,·,·,·,–,·,·,
O=C(COc1ccc(Cl)cc1)Nc1ncc([N+](=O)[O-])s1,–,–,–,–,95.0,103.0,
O=C(CCc1ccccc1)N[C@H]1[C@@H](OC(=O)c2ccc([N+](=O)[O-])cc2)CCC[C@]12C(=O)N(Cc1ccccc1)c1ccccc12,·,·,·,–,·,·,
Cc1ccc(Cn2nnc3c2-c2ccccc2S(=O)(=O)N(C2CC2)C3)cc1,·,·,·,–,·,·,
CCCC(=O)OC12CCCN(C1)/C(=C/c1cccc(N(C)C)c1)C2 (stereo unspecified),·,·,·,–,·,·,
Nc1nn(-c2ccccc2)c(N)c1N=Nc1cccc(F)c1,–,–,–,–,–,·,
COc1ccc(N2CCc3c(C)nc4c(OC)cc(OC)cc4c32)c(OC)c1,–,–,–,–,64,72,
Cc1ccc(NC(=S)Nc2ccc(OC(F)F)c(Cl)c2)cc1Cl,–,–,–,–,95,92,
CC(=O)c1c(C)[nH]c(C(=O)Nc2ccc(Cl)c(S(=O)(=O)N3CCOCC3)c2)c1C,–,–,–,–,64,80,
Cc1sc(NC(=O)COc2ccccc2)c(C#N)c1-c1ccccc1,–,–,–,–,–,·,
SMILES,MC4R ag barr,MC4R antagonist,ATG4B inhibitor,SMARCA2 activ,MPTP inh,Rh123 counter,others
COc1ccccc1C(=O)COC(=O)c1cc(=O)[nH]c2ccccc12,–,–,–,–,–,·,
CCc1ccc(Nc2cc(=O)n(C3CCCCC3)c(=O)[nH]2)cc1,–,–,–,–,63,107,
c1ccc(Cc2nnc3sc(C4COc5ccccc5O4)nn23)cc1 (stereo unspecified),–,–,–,–,–,·,
Clc1ccc(OCc2nnc(SCc3nc4ccccc4[nH]3)n2Cc2ccco2)cc1,–,–,–,–,61.5,34.6,
O=C(Nc1ccc(Cl)c(Cl)c1)Nc1cc(C(=O)N2CCOCC2)ccc1N1CCCCC1,–,–,–,–,95,–,MPTP abs DR=18;MPTP counter DR=<2.5
COC(=O)c1c(NC(=O)c2nc3ccccc3s2)sc2c1CC(C)(C)NC2(C)C,–,–,–,–,60.3,–,MPTP abs DR=–;MPTP counter DR=–
O=C(CCc1ccccc1)N[C@H]1[C@H](OC(=O)c2ccco2)CCC[C@]12C(=O)N(Cc1ccccc1)c1ccccc12,·,·,·,–,·,·,
C/C(=N\O)c1cc(Cl)cc(Cl)c1O,–,–,–,–,–,·,
COc1cc(/C=N/NC(=O)C2c3ccccc3Oc3ccccc32)ccc1O,–,–,–,–,83.4,–,MPTP abs DR=15.8;MPTP counter DR=–
Fc1ccc(-c2nn(-c3ccccc3)cc2CNCc2ccccc2)cc1,–,–,–,–,90.6,–,MPTP abs DR=4.71;MPTP counter DR=43
Cc1ccc2sc(N(CCCN(C)C)C(=O)c3ccc(S(=O)(=O)N(C)C4CCCCC4)cc3)nc2c1C,–,–,–,–,88.4,–,
O=C(Nc1ccc(Cl)c(Cl)c1)Nc1cc(S(=O)(=O)N2CCOCC2)ccc1N1CCCC1,–,–,–,–,94,68,
N#C/C(=C(/O)C(Cl)(Cl)Cl)c1nc2ccccc2[nH]1,–,–,–,–,75.5,81.3,
Oc1cc(Cl)cc(Cl)c1Cl,–,–,–,–,52.5,80.1,
N=c1n(CC(=O)c2ccc([N+](=O)[O-])cc2)c2ccccc2n1Cc1ccc(Cl)cc1,–,–,–,–,88.1,–,
O=C(NCc1ccc2c(c1)OCO2)Nc1ccc([N+](=O)[O-])cc1,–,–,–,–,81,83,
O=c1c2c(-c3ccccc3)csc2nc2c3ccccc3c(NCCN3CCOCC3)nn12,9.3,–,–,–,58,–,
CC(C1CC1)N(Cc1ccccc1)C(=S)Nc1cccc(C(F)(F)F)c1 (stereo unspecified),–,–,–,–,65.4,84.6,
CCN(CC(=O)Nc1cccc(OC)c1)c1ncnc2sc(C)c(C)c12,–,–,–,–,72.3,67.9,
O=C(Cc1ccccc1Cl)Nc1ccc(S(=O)(=O)Nc2nccs2)cc1,–,–,–,–,–,·,
Cc1ccc(S(=O)(=O)CCC(=O)OCC(=O)Nc2cc(S(=O)(=O)N3CCOCC3)ccc2Cl)cc1,–,–,–,–,–,·,
COc1cc(OC)cc(-n2nnnc2SCC(=O)N2CCCC2)c1,–,–,–,–,–,·,
CC(C)COC(=O)NCCOC(=O)Nc1cccc(Cl)c1,–,–,–,–,102,100,
Cc1ccc2nc(SCc3nc4c(cnn4-c4ccccc4)c(=O)[nH]3)[nH]c2c1,–,–,–,–,73.4,85.1,
CSc1nc(-c2ccc(Cl)cc2Cl)[nH]c(=O)c1C#N,–,–,–,–,88,89,
CCC(C)NS(=O)(=O)c1ccc(S(=O)(=O)N2CCCC3(CCCCC3)C2)cc1 (stereo unspecified),–,–,–,–,88.0,100.0,
O=C(Oc1c(-c2ccccc2)c(=O)n2c3c(cccc13)CC2)c1cccc([N+](=O)[O-])c1,–,–,–,–,–,·,
CC(=O)c1c(C)[nH]c(C(=O)Nc2ccc(C)c(S(=O)(=O)Nc3ccc(C)cc3C)c2)c1C,–,–,–,–,92,72,
